An excerpt weighted towards active compounds, which were near 2.4% of everything screened.
SENP1 inh – SENP1 (human) catalytic domain inhibition; Q9P0U3; recombinant SENP1 catalytic domain, CyPet-SUMO1-YPet FRET cleavage; inhibition, % at 10 µM; 0.21% of 360,000 active; AID 624204;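 active = inhibition at least 30% at 10 µM, raw YFP signal under a set limit, fluorescence ratio 0.5 to 1.5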;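 also: 0% = enzyme with DMSO and 100% = no enzyme wells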
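Test system: recombinant human SENP1 catalytic domain, His6-tagged / Medium: pH 8 Tris buffer with EDTA, NaCl, BME, BSA, NP40, catalase / Also added: SUMO1 FRET substrate flanked by Cypet and Ypet, 25 nM / Times: 50 min reaction at room temperature / Signal: FRET, CFP and YFP emission / Control set: no-enzyme low control and enzyme-plus-DMSO high control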
beta cell repl – MIN6 beta-cell proliferation induction. MIN6 cells proliferation, ATPlite luminescence, 48 h; cells starved in 0.2% serum; 100% = growth in 10% serum. proliferation, % at 10 µM. 0.29% of 330,000 active. AID 2380;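 active = compounds whose signal lies at least 3.5 SD above the mean of all wells on their plate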;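 also: 0% = DMSO-treated cells in low-serum medium and 100% = 10% serum control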
Myeloid diff MLP – myeloid differentiation induction; 1% of 360,000 active; AID 624256; ER-HoxA9 myeloid progenitors, lysozyme-GFP differentiation, flow cytometry; calls only at 10 µM;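 active = normalized GFP-positive differentiation at or above the plate's own cutoff, the solvent-only control mean plus 3 SD; inconclusive = no clear call, values can overlap the other calls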;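 also: cells exposed to compound for four days before flow analysis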
CendR NRP1 mod – NRP-1/CendR interaction modulation | FAM-RPARPAR peptide binding to NRP-1, fluorescence polarization | 0.85% of 360,000 active | AID 602438 | inhibition, % at 25 µM | O14786;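 active = inhibition or corrected inhibition above about 18%, plus a signal ratio from 0.5 to 1.5, limit read from the data, passing the limit was not always enough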
MT1-MMP act inh – MT1-MMP (human) activation inhibition | P50281 | HT1080 RFP-PRO-GFP cells, GFP/RFP ratio fluorescence, overnight; percent of plate control window, DMSO zero | GFP/RFP ratio change, % at 20 µM | 0.061% of 360,000 active;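 active = GFP/RFP ratio change of at least 30% with cell ATP level not reduced by more than half and red fluorescence within 50% of control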
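Assay system: HT1080 RFP-PRO-GFP cells | Dosing: 20 µM single dose, 1% DMSO | Incubation: Cells overnight before dosing, compound overnight, 37 °C, 5% CO2 | Evaluation: GFP/RFP fluorescence ratio | Control set: DMSO-only wells and HT1080 RFP-L50D-GFP cell wells as references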
DAGLB inhibitor – diacylglycerol lipase beta (human) inhibition; 0.059% of 340,000 active; AID 504411; inhibition, % at 5.17 µM; HEK293T DAGLB membrane lysate, EnzChek fluorogenic substrate; in the data active = inhibition above about 34%;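 also: 0% = enzyme with vehicle and 100% = wells lacking enzyme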
Target sequence (Q8NCG7 whole entry, looked up): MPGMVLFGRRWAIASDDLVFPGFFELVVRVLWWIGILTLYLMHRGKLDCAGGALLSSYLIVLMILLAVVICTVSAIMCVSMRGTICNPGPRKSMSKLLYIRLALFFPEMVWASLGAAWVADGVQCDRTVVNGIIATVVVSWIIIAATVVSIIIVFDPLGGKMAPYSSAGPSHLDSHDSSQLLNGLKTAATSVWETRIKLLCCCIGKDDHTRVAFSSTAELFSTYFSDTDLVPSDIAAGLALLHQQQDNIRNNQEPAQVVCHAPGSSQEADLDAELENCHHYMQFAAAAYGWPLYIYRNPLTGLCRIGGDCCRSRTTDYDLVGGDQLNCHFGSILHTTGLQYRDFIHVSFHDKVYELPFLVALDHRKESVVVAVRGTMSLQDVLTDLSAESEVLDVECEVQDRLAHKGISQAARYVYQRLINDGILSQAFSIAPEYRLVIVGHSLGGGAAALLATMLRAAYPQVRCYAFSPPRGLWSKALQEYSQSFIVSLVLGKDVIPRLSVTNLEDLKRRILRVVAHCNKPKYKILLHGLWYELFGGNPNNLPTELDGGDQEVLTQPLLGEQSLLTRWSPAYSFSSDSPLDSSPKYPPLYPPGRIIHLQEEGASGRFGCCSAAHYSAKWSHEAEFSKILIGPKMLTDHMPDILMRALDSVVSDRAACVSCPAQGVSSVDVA
Myeloid diff CP1 – compounds promoting myeloid differentiation. shares compounds with Myeloid diff MLP. ER-HoxA9 myeloid progenitors, GFP/Mac1 double-positive flow. calls only. 2% of 2,300 active. AID 651706;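 active = share of green or green-and-red cells above 9 and 9% in run 1 or 4 and 3% in run 2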
GFP autofluor – flagged as fluorescent in myeloid differentiation counter-screen. AID 651707. shares compounds with Myeloid diff MLP. 7.4% of 2,300 active. ER-HoxA9 myeloid progenitors, no estrogen, GFP autofluorescence flow cytometry; vehicle wells 0%, positive control 100%. fluorescence response, % (test concentration not listed);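 active = over 5% cells positive for green fluorescent reporter, or over 2% positive for both it and APC stain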;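 also: range taken on the double positive population between DMSO and positive control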
Starred values were filed as active, the others as inactive; i = inactive; ? = inconclusive; . = not tested or not shown; + = active, no number.

SMILES	SENP1 inh	beta cell repl	Myeloid diff MLP	CendR NRP1 mod	MT1-MMP act inh	DAGLB inhibitor	Myeloid diff CP1	GFP autofluor
Cc1nnc2nc(-c3ccccc3)nc(-c3ccccc3)n12	2	-2	i	5	-3	-8	.	.
CC(C)CN(C(=O)c1ccc([N+](=O)[O-])s1)c1c(N)n(Cc2ccccc2)c(=O)[nH]c1=O	-6	-5	+	-20	-14	6	i	1
COc1ccc(/C=N/Nc2c(Cl)cc(Cl)cc2Cl)cc1CN1CCOCC1	-1	-2	i	9	2	1	i	1
O=c1[nH]c(CN2CCN(c3ccccc3)CC2)nc2scc(-c3ccccc3)c12	-26	0	+	-31	-40	1	i	0
Cc1ccc(S(=O)(=O)NN)c(C)c1N1CCCC1=O	3	4	i	-1	-1	-2	.	.
Cc1cc(C(=O)CN2C(=O)C(=O)N(Cc3ccco3)C2=O)c(C)n1CCc1ccc(F)cc1	-1	-6	i	-10	2	-2	i	0
Cc1nnc(SCCn2c(N3CCCC(C)C3)nc3c2c(=O)[nH]c(=O)n3C)s1 (stereo unspecified)	1	-3	i	0	-8	0	.	.
O=S(=O)(NCc1ccccc1Br)c1cccs1	0	0	i	-13	-2	0	i	0
O=C(Cc1cn2ccsc2n1)NCCc1ccc(F)cc1	-3	0	i	18	-6	-2	i	0
CN1CCN(c2ccc(CNC(=O)c3ccc(-c4ccc(F)c(F)c4)c4ccoc34)cc2)CC1	1	.	+	0	7	.	i	2
O=C(Nc1ccccc1)C(Cc1ccccc1)NC(=O)C12CC3CC(CC(C3)C1)C2 (stereo unspecified)	-1	-3	+	5	-2	4	i	0
Fc1ccc(-c2cc3nc(-c4ccccc4)cc(N4CCOCC4)n3n2)cc1	-80	-3	i	-9	7	-5	i	0
CCOC(=O)c1c(C)c(C(=O)Nc2cc(OC)ccc2OC)c(C)n1CC	2	.	+	9	-7	-3	i	1
CCC(=O)Nc1cccc(NC(=O)CSc2nnc(C3CC3)n2C)c1	1	0	i	0	5	-3	i	0
Cc1c(Cc2ccccc2)c(=O)[nH]c(=O)n1C	2	.	i	12	3	1	.	.
CCCCNc1c(-c2cc3ccccc3o2)nc2nc(C)cc(C)n12	-20	.	+	-82	-3	.	i	1
Cc1c(C)c2c(OCC(=O)N[C@@H](Cc3ccccc3)C(=O)O)cc3c(c2oc1=O)CCC(C)(C)O3	0	-3	i	-35	16	6	i	0
O=C(CSc1nnnn1-c1ccccc1)NCC1(N2CCOCC2)CCCCC1	2	1	i	13	-3	-2	i	3
Cc1n[nH]c(C)c1N1C(=O)c2cccc3c(Br)ccc(c23)C1=O	-8	-5	i	3	-92	3	i	0
CCOC(=O)C1CCN(CCC(=O)Nc2ccccc2Cl)CC1	2	0	i	7	2	-2	i	0
COc1ccc(CC2(CO)CCN(Cc3nc(C(C)C)cs3)CC2)cc1	2	2	i	-1	0	-2	.	.
O=C(NC1CC2CCC1C2)c1ccco1 (stereo unspecified)	-1	3	i	-6	4	-1	i	0
COc1ccccc1Nc1ncnc2ccccc12	0	0	i	14	3	4	i	0
CCOC(=O)c1c(NC(=S)Nc2ccc(Cl)cc2)sc2c1CCN(C)C2	-27	.	+	127	-44	-6	i	47*
CCOc1ccccc1C1CC(c2cccs2)=NN1S(C)(=O)=O (stereo unspecified)	-24	0	+	-82	-36	.	i	92*
SMILES	SENP1 inh	beta cell repl	Myeloid diff MLP	CendR NRP1 mod	MT1-MMP act inh	DAGLB inhibitor	Myeloid diff CP1	GFP autofluor
CC1CCCC(NC(=O)COC(=O)/C=C/c2ccc(F)cc2)C1C (stereo unspecified)	0	-3	i	5	-3	-1	.	.
FC(F)(F)c1cccc(-c2nc3nc(Cl)c(Cl)nc3[nH]2)c1	-56	-6	i	-50	-26	3	.	.
O=C(C1CCCCN1S(=O)(=O)c1ccccc1)N1CCCCC1 (stereo unspecified)	1	0	+	2	-3	1	i	0
COc1ccc2nc(NC(=O)c3ccc([N+](=O)[O-])o3)sc2c1	-9	-5	i	-12	7	7	i	1
C[C@]12CCC3C(CC[C@H]4CC(O)CC[C@]34C)C1CC/C2=N/O (stereo partly specified)	0	-3	i	3	7	1	.	.
Cc1ncsc1CCSc1nc2ccccc2c(=O)n1C	1	3	i	-3	1	-8	i	0
O=C(CN1C(=O)NC2(CCCCC2)C1=O)Nc1ccccc1Cl	0	1	i	7	2	1	i	0
O=C1CCC/C(=N/NC(=O)c2sc3ccccc3c2Cl)C1	-40	-3	i	130	-136	-14	i	0
CCn1cc(C(=O)N2CCN(c3ccc([N+](=O)[O-])cc3)CC2)c(=O)c2ccc(C)nc21	-2	-4	+	9	6	2	i	0
COC(=O)C[C@H]1C=C[C@H](NC(=O)C2CCOCC2)[C@@H](CO)O1	4	.	i	5	-1	.	.	.
Oc1oc(-c2ccco2)nc1C=Nc1ccccc1	-25	-3	i	-15	1	12	i	1
CCCCN(C(=O)c1ccc([N+](=O)[O-])o1)c1c(N)n(CCCC)c(=O)[nH]c1=O	-30	4	+	3	-44	2	i	2
CCOC(=O)N1CCN(C(=O)COC(=O)c2ccccc2NCCO)CC1	-4	-4	i	-10	-2	3	.	.
COc1ccc(CC(=O)N2CCN(C(=O)Cc3ccc(OC)cc3)CC2)cc1	1	0	i	-5	-5	-1	.	.
CC1(C(=O)Nc2cccc3c2CCCC3)CCN1C(=O)c1cccc(F)c1 (stereo unspecified)	0	.	i	2	1	.	.	.
CN(C)S(=O)(=O)c1cccc(C(=O)NC(=S)N(CCC#N)Cc2cccnc2)c1	-1	-4	i	4	0	-2	i	2

Compound activity: PubChem BioAssay, several laboratories
